# Bioassay records as filed in PubChem BioAssay.
# KCNQ1 inh: human KCNQ1 channel inhibition; P51787; CHO-K1 KCNQ1, FluxOR thallium flux fluorescence; stronger effect = higher value; B-score at 10 µM; actives 1.3% (n = 310,000); AID 2642;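 active means compounds whose thallium flux B-score, printed positive for inhibition, exceeds three library SD while starting fluorescence stays within three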;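 further: channel opened by potassium depolarization with thallium stimulus after 20 min compound exposure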
# Cl transport mod: modulators of human KCC2 chloride dependent transport; B-score of Tl+ flux slope (higher = more flux/activation; lower = inhibition) at 10 µM; AID 1456; actives 2.2% (n = 190,000); KCC2 cells, thallium flux FluoZin-2 fluorescence; Q9H2X9;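 active means thallium flux slope and its plate-corrected score both differing from the plate sample mean at a set confidence after two filtering rounds, in either direction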;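 further: slope of fluorescence scaled to starting intensity during 10 to 20 s after thallium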
# KCNK3 inh: human KCNK3 channel inhibition, primary screen; CHO-KCNK3 thallium flux, FluxOR fluorescence; stronger effect = lower value; actives 0.84% (n = 340,000); B-score at 10 µM;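 active means B-score under library mean minus 4 SD, starting fluorescence ratio at most library mean plus 5 SD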;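 further: more negative B-score means stronger inhibition of thallium flux through KCNK3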
# Target sequence (O14649 whole entry, looked up): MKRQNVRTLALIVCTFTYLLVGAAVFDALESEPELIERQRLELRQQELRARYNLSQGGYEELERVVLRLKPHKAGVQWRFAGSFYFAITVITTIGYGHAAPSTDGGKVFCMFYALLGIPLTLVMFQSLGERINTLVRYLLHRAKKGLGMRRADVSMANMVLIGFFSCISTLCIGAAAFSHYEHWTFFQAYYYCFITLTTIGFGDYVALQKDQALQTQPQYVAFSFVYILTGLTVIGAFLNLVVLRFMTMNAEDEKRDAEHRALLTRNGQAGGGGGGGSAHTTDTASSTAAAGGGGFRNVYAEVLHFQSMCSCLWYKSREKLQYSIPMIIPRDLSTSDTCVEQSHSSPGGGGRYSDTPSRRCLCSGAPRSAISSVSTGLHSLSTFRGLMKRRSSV
# KCNQ1 pot: potentiators or activators of human KCNQ1 potassium channel; P51787; CHO-K1 KCNQ1, thallium flux FluxOR fluorescence; stronger effect = higher value; B-score at 10 µM; actives 0.35% (n = 310,000); AID 2648;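 active means fluorescence ratio B-score, a plate-corrected score, at least three library SD, with initial intensity B-score within 5 SD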
#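 assay system = KCNQ1-transfected CHO-K1 cells | medium = assay buffer with matched DMSO | probe or stimulus = depolarizing K+/Tl+ stimulus, K2SO4 and Tl2SO4 each 12.5 mM in 5x stock | dosing = single dose | incubation = dye 90 min, compound 20 min, room temperature | detection = kinetic FluxOR fluorescence, 10 s baseline plus 110 s post-stimulus | evaluation = ratio B score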
# KCNK9 block: human KCNK9 channel inhibition | Q9NPC2 | HEK293 KCNK9, FluxOR thallium flux fluorescence; stronger effect = lower value | B-score at 10 µM | actives 1.2% (n = 310,000) | AID 488922;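 active means ratio B-score over 3 SD below the library mean, with starting fluorescence within 5 SD of its mean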;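 further: negative B-score means less thallium flux so channel inhibition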
# hERG protect: hERG (human) protection from proarrhythmic block | CHO-hERG, FluxOR thallium flux, dofetilide IC70 present | activation (rescue from dofetilide block), less the hit threshold, % at 10 µM | actives 0.51% (n = 310,000) | AID 1511;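 active means activation above the mean of controls blocked by dofetilide plus 5 SD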;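 further: thallium influx through hERG after potassium depolarization seen as dye fluorescence rise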
# KCNK9 block conf: confirmation of human KCNK9 potassium channel inhibitors; inhibition, % at 10 µM; actives 43% (n = 4,900); HEK293 KCNK9 cells, FluxOR thallium flux fluorescence; shares compounds with KCNK9 block;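 active means thallium signal inhibited by more than 5 SD of the compound-free buffer control wells, on both duplicate plates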;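 further: 0% = assay buffer control wells without compound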
# Kir21 sel: tests whether KCNK9 modulators also affect mouse Kir2.1; shares compounds with KCNK9 block; actives 4% (n = 4,900); inhibition, % at 10 µM; Kir2.1 cells, FluxOR thallium flux fluorescence;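 active means thallium signal drop more than 5 SD beyond the mean of the no-compound control wells, seen in both duplicate plates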;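 further: signal is fluorescence rise after thallium addition divided by baseline fluorescence; plate controls were assay buffer only for no effect and full block by chlorpromazine control for full effect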
# HEK293 Tl ctr: second counter-screen for KCNK9 modulators: effect in non-induced cells | inhibition, % at 10 µM | actives 40% (n = 4,900) | shares compounds with KCNK9 block | AID 492997 | non-induced KCNK9-HEK293, FluxOR thallium flux;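 active means thallium signal drop beyond 5 SD of the untreated control mean, on both duplicate plates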;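 further: plate controls were buffer only IC0 wells for no effect and SID17386958 at its maximal inhibitory level for full effect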
# * hit, by the source's call; i = inactive; nt = not tested or not shown. The list is not random: actives were taken first. Their share in the collection is about 4.1%.
SMILES,KCNQ1 inh,Cl transport mod,KCNK3 inh,KCNQ1 pot,KCNK9 block,hERG protect,KCNK9 block conf,Kir21 sel,HEK293 Tl ctr
Cc1cc(C)cc(OCC(=O)O/N=C(\N)c2ccccc2Cl)c1,i,-0.786,i,i,i,-5.8,i,i,i
C/C(=N\NC(=O)COc1ccc(C(C)(C)C)cc1)c1cc2ccccc2o1,i,0.769,i,i,i,-3.2,i,i,i
COc1ccc(/C=C2\CN(Cc3ccccc3)C/C(=C\c3ccc(OC)cc3OC)C2=O)c(OC)c1,i,-1.69,i,i,i,-22.1,nt,nt,nt
Cc1c(Cl)cccc1NC(=S)NCCc1ccccn1,i,-0.242,i,i,i,-4.1,nt,nt,nt
CC1CN(c2oc(COc3ccc(Cl)cc3Cl)nc2C#N)CC(C)O1 (stereo not drawn),i,nt,i,i,i,-1.4,i,i,i
N#Cc1ccccc1Sc1ccccc1C(=O)OCC(=O)NC12CC3CC(CC(C3)C1)C2,i,-1.34,i,i,-8.54*,-6.0,47.5%*,i,30.0%*
NC(=O)c1ccccc1OCc1nc2ccccc2s1,i,nt,i,i,i,-14.2,i,i,i
CCN(CC)S(=O)(=O)c1ccc(N2CCOCC2)c(NC(=O)COc2ccc(C#N)cc2)c1,i,1.32,i,i,i,-16.6,nt,nt,nt
Cn1c(SCc2ccccc2Cl)nc(C(F)(F)F)cc1=O,i,0.095,i,i,i,-13.6,nt,nt,nt
COc1ccccc1OCC(=O)NNC(=O)C1CCN(c2ncnc3sc(C)c(C)c23)CC1,nt,nt,i,nt,nt,nt,nt,nt,nt
CCCCn1cnc2c(c(-c3ccccc3)c(-c3ccccc3)n2Cc2ccco2)c1=N,10*,-0.962,i,i,-13.3*,-26.5,44.5%*,i,i
CN(Cc1ccccc1F)C(=O)c1cccc(NC(=O)CC2SC(N3CCCCC3)=NC2=O)c1 (stereo not drawn),nt,nt,i,nt,nt,nt,nt,nt,nt
COc1cccc(CNC(=O)CSCc2cnn(-c3ccccc3)c2-n2cccc2)c1OC,i,-0.649,i,i,i,-17.9,i,31.0%*,i
O=C(c1ccc(OC2CCN(CCc3ccccc3)CC2)cc1)N1CCC[C@H]1CO,i,nt,i,i,i,-8.0,nt,nt,nt
CCCCNC(=O)CNC(=S)N(Cc1ccccc1)Cc1cccs1,i,0.125,i,i,i,-6.8,nt,nt,nt
C[n+]1cccc(/C=N/NC(=O)CC23CC4CC(CC(C4)C2)C3)c1,i,nt,i,i,i,-12.4,nt,nt,nt
COC(=O)c1ccccc1NC(=O)COC(=O)[C@H](C)NC(N)=O,i,-1.41,i,i,i,-10.5,nt,nt,nt
CCOc1ccc(NC(=O)c2ccccc2OCC(=O)c2ccccc2)cc1,i,-0.424,i,i,-14.4*,-10.7,41.5%*,i,i
Cc1ccc(CN2CCNC(=O)C2CC(=O)N(C)C2CCOCC2)cc1 (stereo not drawn),i,nt,i,i,i,-1.9,nt,nt,nt
CCCCn1c(N)c(N(CCOC)C(=O)CSCc2ccc(C)cc2)c(=O)[nH]c1=O,i,nt,i,i,i,-12.6,nt,nt,nt
CC1=Cc2ccccc2C(C#N)N1C(=O)c1ccccc1 (stereo not drawn),i,-1.31,i,i,i,-9.9,nt,nt,nt
CC12CCC(C(N)C1=O)C2(C)C (stereo not drawn),nt,nt,i,nt,nt,nt,nt,nt,nt
Cc1cccc(C(=O)N2CCCC(N3CCN(c4ccccc4F)CC3)C2)n1 (stereo not drawn),i,nt,i,i,i,-9.8,nt,nt,nt
O=C(Nc1ccccc1C(=O)N1CCCCC1)c1ccccc1C(F)(F)F,i,nt,i,i,i,-2.7,nt,nt,nt
S=c1[nH]nc(Cc2cccs2)n1-c1ccccc1,i,0.413,i,i,i,-3.6,nt,nt,nt
SMILES,KCNQ1 inh,Cl transport mod,KCNK3 inh,KCNQ1 pot,KCNK9 block,hERG protect,KCNK9 block conf,Kir21 sel,HEK293 Tl ctr
COc1cccc(Oc2ccc(S(=O)(=O)N3CCOCC3)cc2[N+](=O)[O-])c1,nt,nt,i,nt,nt,nt,nt,nt,nt
O=C(NCC(=O)N1CC=C(c2ccccc2)CC1)c1ccc(F)cc1,nt,nt,i,nt,nt,nt,nt,nt,nt
CCOC(=O)c1[nH]c(C)c(C(=O)OCC(=O)N(Cc2ccccc2)C(C)C)c1C,nt,nt,i,nt,nt,nt,nt,nt,nt
CN(Cc1nccn1C)C(=O)C1CCC(=O)N(Cc2cccc(C(F)(F)F)c2)C1 (stereo not drawn),i,nt,i,i,i,-5.8,nt,nt,nt
COc1ccc(S(=O)(=O)N2CCN(C(=O)c3ccc(NC(C)=O)cc3)CC2)cc1,nt,nt,i,nt,nt,nt,nt,nt,nt
CC(C(=O)Nc1ccc(Cl)cc1)N(C)Cc1cccs1 (stereo not drawn),i,nt,i,i,-11.2*,-3.9,55.5%*,i,25.0%*
CC(=O)c1c(C)[nH]c(C(=O)OCC(=O)NCc2cccs2)c1C,nt,nt,i,nt,nt,nt,nt,nt,nt
CC(C)Cc1nc2oc3c(NCC(C)O)ncnc3c2c2c1CCCC2 (stereo not drawn),i,-1.22,i,i,i,-3.4,nt,nt,nt
COc1ccc(OC)c(C=Nc2ccccc2-c2nc3ccccc3[nH]2)c1,i,-0.536,i,i,-8.37*,-13.6,39.0%*,i,28.0%*
COc1cccc2cc(C(C)N(CCCN3CCOCC3)C(=S)Nc3c(C)cccc3C)oc12 (stereo not drawn),i,-0.647,i,i,i,-8.1,nt,nt,nt
Cc1cc(C)c2cc(C(=O)N3CCC(Cc4ccccc4)CC3)[nH]c2c1,i,1.61,i,i,i,-12.6,i,i,i
CC(SC1=NCCS1)C(=O)Nc1nnc(-c2ccc(Br)cc2)s1 (stereo not drawn),i,nt,i,i,-17.9*,-5.7,i,i,22.5%*
COc1ccc(C2=CCCC2)c(OC)c1,nt,nt,i,nt,nt,nt,nt,nt,nt
